{"source": "ChEMBL document CHEMBL1122773", "about": "(1984)", "format_in_all_cases": "functional", "key": {"Mus musculus [1]": {"test_system": "Mus musculus", "assay": "In vivo antibacterial activity against Streptococcus pneumoniae I (UC 41) infected mice after sc administration", "in_short": "(§1)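 Fresh drug solutions were given subcutaneously (0.2 mL) or by oral intubation (0.5 mL), per line. Dosing was immediately after infection, then daily for 4 consecutive days, with 3 further days of observation. CD50 was calculated by Spearman-Karber.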"}, "Mus musculus [2]": {"test_system": "Mus musculus", "assay": "In vivo antibacterial activity against Bacteroides fragilis (UC no 6428) infected mice after sc administration"}, "Mus musculus [3]": {"test_system": "Mus musculus", "assay": "In vivo antibacterial activity against Staphylococcus aureus (UC no 76) infected mice after sc administration", "in_short": "as §1"}, "Mus musculus [4]": {"test_system": "Mus musculus", "assay": "In vivo antibacterial activity against Streptococcus pneumoniae […](UC 3213) infected mice after sc administration", "in_short": "as §1"}, "Mus musculus [5]": {"test_system": "Mus musculus", "assay": "(§2) In vivo antibacterial activity against Pasteurella multocida(UC 264) infected mice after oral administration", "in_short": "as §1"}, "Mus musculus [6]": {"test_system": "Mus musculus", "assay": "In vivo antibacterial activity against Streptococcus pneumoniae I(UC 41) infected mice after oral administration", "in_short": "as §1"}, "Streptococcus pyogenes": {"test_system": "Streptococcus pyogenes", "assay": "In vivo antibacterial activity against Streptococcus pyogenes(UC 152) infected mice after oral administration (value in parenthesis is 95% confidence interval)", "in_short": "as §1"}, "Clostridioides difficile": {"test_system": "Clostridioides difficile", "assay": "In vitro antibacterial activity against the anaerobic Clostridium difficile (Strain UC no.6834)", "in_short": "(§3)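 Agar dilution with serial twofold drug dilutions in Schaedler broth mixed into molten Wilkens-Chalgren agar. Strains grown 48 h on Schaedler agar, suspended to 0.5 McFarland, and 0.001 mL spotted by replicator. All steps done anaerobically. Incubation 48 h at 37 °C. MIC is the least drug inhibiting growth; a faint film or fewer than three colonies scored negative.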"}, "Streptococcus pneumoniae": {"test_system": "Streptococcus pneumoniae", "assay": "In vivo antibacterial activity against Streptococcus pneumoniae III(UC 3213) infected mice after oral administration (value in parenthesis is 95% confidence interval)", "in_short": "as §1"}, "[7]": {"test_system": "Bacteroides thetaiotaomicron", "assay": "In vitro antibacterial activity against the anaerobic Bacteroides thetaiotaomicron (Strain UC no.6512)", "in_short": "as §3"}, "Eggerthella lenta": {"test_system": "Eggerthella lenta", "assay": "In vitro antibacterial activity against the anaerobic Eubacterium lentum(Strain UC no.6522)", "in_short": "as §3"}, "Enterococcus faecalis": {"test_system": "Enterococcus faecalis", "assay": "In vitro antibacterial activity against the aerobic […] (Strain UC no.694)", "in_short": "(§4)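 Broth microdilution in brain/heart infusion broth with twofold drug dilutions. Inoculum was a standardized suspension giving 10⁵ viable cells/mL final. Plates were incubated 20 h at 37 °C. MIC (mcg/mL) = lowest concentration with no visible growth.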"}, "Staphylococcus aureus": {"test_system": "Staphylococcus aureus", "assay": "In vitro antibacterial activity against the aerobic Staphylococcus aureus (Strain UC no.6690)", "in_short": "as §4"}, "[8]": {"test_system": "Prevotella melaninogenica", "assay": "In vitro antibacterial activity against the anaerobic Bacteroides melaninogenicus (Strain UC no.6326)", "in_short": "as §3"}, "Proteus vulgaris": {"test_system": "Proteus vulgaris", "assay": "In vivo antibacterial activity against Proteus vulgaris(UC no 347) infected mice after sc administration", "in_short": "as §1"}, "Plasmodium berghei": {"test_system": "Plasmodium berghei", "assay": "In vivo activity against Plasmodium berghei in mice (Mus musculus) after subcutaneous dose (95% confidence interval)"}, "Clostridium novyi": {"test_system": "Clostridium novyi", "assay": "In vitro antibacterial activity against the anaerobic Clostridium novyi B(Strain UC no.6329)", "in_short": "as §3"}, "Pasteurella multocida": {"test_system": "Pasteurella multocida", "assay": "as §2", "in_short": "as §1"}, "Clostridium tertium": {"test_system": "Clostridium tertium", "assay": "In vitro antibacterial activity against the anaerobic Clostridium tertium(Strain UC no.6508)", "in_short": "as §3"}, "[9]": {"test_system": "Fusobacterium necrophorum", "assay": "In vitro antibacterial activity against the anaerobic Fusobacterium necrophorum (Strain UC no.6568)", "in_short": "as §3"}, "Clostridium perfringens": {"test_system": "Clostridium perfringens", "assay": "In vitro antibacterial activity against the anaerobic Clostridium perfringens (Strain UC no.247)"}, "Bacteroides fragilis": {"test_system": "Bacteroides fragilis", "assay": "In vitro antibacterial activity against the anaerobic Bacteroides fragilis (Strain UC no.6862)", "in_short": "as §3"}}, "data": [{"compound": "CCC[C@@H]1C[C@@H](C(=O)N[C@@H]([C@H]2O[C@H](SC)[C@H](O)[C@@H](O)[C@H]2O)[C@H](C)Cl)N(C)C1", "note": "[CLINDAMYCIN]", "values": [{"measurement": "CD50", "setting": "Mus musculus [1]", "value": 40, "unit": "mg/kg"}, {"measurement": "CD50", "setting": "Mus musculus [2]", "value": 14.4, "unit": "mg/kg"}, {"measurement": "CD50", "setting": "Mus musculus [3]", "value": 5.7, "unit": "mg/kg"}, {"measurement": "CD50", "setting": "Mus musculus [4]", "value": 20, "unit": "mg/kg"}, {"measurement": "CD50", "setting": "Mus musculus [5]", "value": ">400", "unit": "mg/kg"}, {"measurement": "CD50", "setting": "Mus musculus [6]", "value": 45.5, "unit": "mg/kg"}]}, {"compound": "CC[C@@H]1CCN[C@H](C(=O)N[C@@H]([C@H]2O[C@H](SC)[C@H](O)[C@@H](O)[C@H]2O)[C@H](C)Cl)C1", "note": "[PIRLIMYCIN]", "values": [{"measurement": "CD50", "setting": "Streptococcus pyogenes", "value": 2.9, "unit": "mg/kg"}, {"measurement": "MIC", "setting": "Clostridioides difficile", "value": 3.9, "unit": "µg/mL"}, {"measurement": "CD50", "setting": "Streptococcus pneumoniae", "value": 17.7, "unit": "mg/kg"}, {"measurement": "MIC", "setting": "[7]", "value": 0.5, "unit": "µg/mL"}, {"measurement": "MIC", "setting": "Eggerthella lenta", "value": 1, "unit": "µg/mL"}, {"measurement": "MIC", "setting": "Enterococcus faecalis", "value": 6.25, "unit": "µg/mL"}, {"measurement": "MIC", "setting": "Staphylococcus aureus", "value": 0.2, "unit": "µg/mL"}, {"measurement": "MIC", "setting": "[8]", "value": 0.06, "unit": "µg/mL"}, {"measurement": "CD50", "setting": "Proteus vulgaris", "value": ">160", "unit": "mg/kg"}, {"measurement": "CD50", "setting": "Plasmodium berghei", "value": 16, "unit": "mg/kg"}, {"measurement": "MIC", "setting": "Clostridium novyi", "value": 0.12, "unit": "µg/mL"}, {"measurement": "CD50", "setting": "Pasteurella multocida", "value": 400, "unit": "mg/kg"}, {"measurement": "MIC", "setting": "Clostridium tertium", "value": 7.8, "unit": "µg/mL"}, {"measurement": "MIC", "setting": "[9]", "value": 0.06, "unit": "µg/mL"}, {"measurement": "MIC", "setting": "Clostridium perfringens", "value": 0.12, "unit": "µg/mL"}, {"measurement": "MIC", "setting": "Bacteroides fragilis", "value": 15.6, "unit": "µg/mL"}]}]}
